Results reported in ChEMBL document CHEMBL2331444, “Design, development and evaluation of novel dual PPARδ/PPARγ agonists” (Bioorg Med Chem Lett, 2013).
The source made the active and inactive calls.

Assays:
Format in all cases: cell-based
[1] = molecular target: T1, Peroxisome proliferator-activated receptor delta (Mus musculus) (UniProt P35396); assay: Agonist activity at PPARdelta in mouse 3T3L1 cells assessed as upregulation of PDK4 mRNA level at 10 uM after 6 days […] relative to control; settings: 3T3-L1
T1 sequence (whole entry): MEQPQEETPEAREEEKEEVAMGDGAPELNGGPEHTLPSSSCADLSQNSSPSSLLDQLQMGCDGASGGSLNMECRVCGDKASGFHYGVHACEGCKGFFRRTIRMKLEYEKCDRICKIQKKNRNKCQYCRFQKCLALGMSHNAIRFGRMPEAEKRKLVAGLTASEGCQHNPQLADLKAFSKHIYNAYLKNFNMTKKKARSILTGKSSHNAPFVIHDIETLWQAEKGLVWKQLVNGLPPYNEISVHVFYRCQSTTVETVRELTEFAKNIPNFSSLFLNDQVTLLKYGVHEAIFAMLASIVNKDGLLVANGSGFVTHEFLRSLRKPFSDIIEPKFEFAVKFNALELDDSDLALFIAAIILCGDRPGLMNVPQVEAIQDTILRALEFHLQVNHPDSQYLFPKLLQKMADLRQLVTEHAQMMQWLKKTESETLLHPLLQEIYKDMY

[2] = molecular target: T2, Peroxisome proliferator-activated receptor gamma (Mus musculus) (UniProt P37238); assay: Agonist activity at PPARgamma in mouse 3T3L1 cells assessed as upregulation of ATGL mRNA level at 10 uM after 6 days […] relative to control; settings: 3T3-L1
T2 sequence (whole entry): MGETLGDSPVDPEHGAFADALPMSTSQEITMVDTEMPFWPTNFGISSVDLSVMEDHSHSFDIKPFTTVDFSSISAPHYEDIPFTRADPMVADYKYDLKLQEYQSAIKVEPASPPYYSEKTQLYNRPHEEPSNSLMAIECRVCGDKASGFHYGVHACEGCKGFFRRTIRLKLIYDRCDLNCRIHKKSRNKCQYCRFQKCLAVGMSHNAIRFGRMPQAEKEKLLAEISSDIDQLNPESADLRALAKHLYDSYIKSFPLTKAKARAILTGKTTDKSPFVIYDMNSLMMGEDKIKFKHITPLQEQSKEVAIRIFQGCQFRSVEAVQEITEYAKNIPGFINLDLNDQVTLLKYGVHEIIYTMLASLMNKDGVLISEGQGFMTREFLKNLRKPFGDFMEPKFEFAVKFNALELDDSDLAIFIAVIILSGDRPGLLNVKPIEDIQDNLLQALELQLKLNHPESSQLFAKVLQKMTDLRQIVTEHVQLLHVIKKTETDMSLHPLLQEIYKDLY

[3] = molecular target: T2, Peroxisome proliferator-activated receptor gamma (Mus musculus); assay: Agonist activity at PPARgamma in mouse 3T3L1 cells assessed as upregulation of MCAD mRNA level at 10 uM after 6 days […] relative to control; settings: 3T3-L1
[4] = molecular target: T2, Peroxisome proliferator-activated receptor gamma (Mus musculus); assay: Agonist activity at PPARgamma in mouse 3T3L1 cells assessed as upregulation of HSL mRNA level at 10 uM after 6 days […] relative to control; settings: 3T3-L1
[5] = molecular target: T2, Peroxisome proliferator-activated receptor gamma (Mus musculus); assay: Agonist activity at PPARgamma in mouse 3T3L1 cells assessed as downregulation of CD36 mRNA level at 10 uM after 6 days […] relative to control; settings: 3T3-L1
[6] = molecular target: T2, Peroxisome proliferator-activated receptor gamma (Mus musculus); assay: Agonist activity at PPARgamma in mouse 3T3L1 cells assessed as upregulation of ADPN mRNA level at 10 uM after 6 days […] relative to control; settings: 3T3-L1
[7] = molecular target: T2, Peroxisome proliferator-activated receptor gamma (Mus musculus); assay: Agonist activity at PPARgamma in mouse 3T3L1 cells assessed as downregulation of FATP mRNA level at 10 uM after 6 days […] relative to control; settings: 3T3-L1
[8] = molecular target: T2, Peroxisome proliferator-activated receptor gamma (Mus musculus); assay: Agonist activity at PPARgamma in mouse 3T3L1 cells assessed as downregulation of FABP mRNA level at 10 uM after 6 days […] relative to control; settings: 3T3-L1
[9] = molecular target: T2, Peroxisome proliferator-activated receptor gamma (Mus musculus); assay: Agonist activity at PPARgamma in mouse 3T3L1 cells assessed as downregulation of DGAT mRNA level at 10 uM after 6 days […] relative to control; settings: 3T3-L1
[10] = molecular target: T3, Peroxisome proliferator-activated receptor gamma (Homo sapiens) (UniProt P37231); assay: Transactivation of PPARgamma (unknown origin) expressed in HEK293 cells co-transfected with AP2-PPRE by luciferase reporter gene assay
T3 sequence (whole entry): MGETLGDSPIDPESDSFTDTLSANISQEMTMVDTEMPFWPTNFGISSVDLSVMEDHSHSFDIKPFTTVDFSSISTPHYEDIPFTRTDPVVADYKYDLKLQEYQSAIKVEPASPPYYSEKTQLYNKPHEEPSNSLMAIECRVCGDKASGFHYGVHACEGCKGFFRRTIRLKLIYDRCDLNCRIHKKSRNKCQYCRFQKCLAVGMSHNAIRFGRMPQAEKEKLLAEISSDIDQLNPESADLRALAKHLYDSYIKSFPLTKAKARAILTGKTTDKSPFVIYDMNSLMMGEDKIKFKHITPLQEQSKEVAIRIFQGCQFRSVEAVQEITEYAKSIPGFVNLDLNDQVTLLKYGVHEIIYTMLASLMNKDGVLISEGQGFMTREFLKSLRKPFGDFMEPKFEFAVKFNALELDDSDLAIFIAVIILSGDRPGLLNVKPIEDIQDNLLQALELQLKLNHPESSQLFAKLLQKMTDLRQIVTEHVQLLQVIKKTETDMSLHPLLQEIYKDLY
Summary of the method: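 PPRE reporter plasmid (AP2 promoter element) transiently co-transfected into HEK-293 cells with RXR, PPARγ and β-galactosidase vectors using Lipofectamine 2000. Cells were treated across a dose–response series, plotted on a log(μM) axis from about −2 to 2. Luciferase was read as relative light units on a luminometer and normalised to β-galactosidase activity measured with ONPG.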

Measured: Activity

Cc1ccc(CNCCCN(Cc2ccc(C(=O)O)cc2)Cc2cc(C(F)(F)F)cc(C(F)(F)F)c2)cc1
active: all assays above
